How the values were obtained:
[1] = molecular target: Human immunodeficiency virus type 1 reverse transcriptase (Human immunodeficiency virus 1, UniProt Q72547); assay: Inhibition of His6-tagged HIV-1 reverse transcriptase RNase H using 5'-GTTTTCTTTTCCCCCCTGAC-3'-Fluorescein-labeled RNA/5'-CAAAAGAAAAGGGGGGACUG-3'-Dabcyl-labeled DNA as susbtrate incubated for 1 hr by fluorescence based assay
[2] = molecular target: T1, Human immunodeficiency virus type 1 integrase (Human immunodeficiency virus 1, UniProt Q7ZJM1); assay: Inhibition of LEDGF/p75-dependent full length HIV-1 integrase expressed in Escherichia coli BL21(DE3) cells preincubated for 1 hr further incubated for 90 mins with biotin-labeled donor DNA and target DNA by HTRF assay
T1 sequence (Q7ZJM1 whole entry): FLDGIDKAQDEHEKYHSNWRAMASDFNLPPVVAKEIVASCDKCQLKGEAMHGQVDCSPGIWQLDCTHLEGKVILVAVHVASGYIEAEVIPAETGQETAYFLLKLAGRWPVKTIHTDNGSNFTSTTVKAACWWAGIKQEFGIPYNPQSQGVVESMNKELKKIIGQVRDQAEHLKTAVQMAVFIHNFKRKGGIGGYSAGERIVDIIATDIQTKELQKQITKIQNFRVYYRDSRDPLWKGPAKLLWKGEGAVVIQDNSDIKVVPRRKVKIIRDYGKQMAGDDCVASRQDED

[3] = molecular target: T1, Human immunodeficiency virus type 1 integrase; assay: Inhibition of subunit exchanging activity of His and Flag-tagged HIV-1 integrase expressed in Escherichia coli BL21(DE3) cells after 2.5 hrs by HTRF assay
[4] = Inhibition of His-tagged HIV-1 integrase interaction with HIV-1 FLAG-tagged LEDGF/p75 expressed in Escherichia coli BL21(DE3) cells incubated for 30 mins followed by LEDGF addition measured after 4 hrs by HTRF assay; design: species or system Human immunodeficiency virus 1
[5] = tested on: Human immunodeficiency virus 1; assay: Inhibition of His-tagged HIV-1 integrase interaction with HIV-1 FLAG-tagged LEDGF/p75 expressed in Escherichia coli BL21(DE3) cells at 100 uM incubated for 30 mins followed by LEDGF addition measured after 4 hrs by HTRF assay relative to control
[6] = molecular target: Human immunodeficiency virus type 1 integrase (Human immunodeficiency virus 1) (UniProt Q7ZJM1)
Sequence of Human immunodeficiency virus type 1 integrase (Human immunodeficiency virus 1) (Q7ZJM1 as listed by the source): as the sequence (Q7ZJM1 whole entry) above

[7] = molecular target: Human immunodeficiency virus type 1 reverse transcriptase (Human immunodeficiency virus 1) (UniProt Q72547); assay: Residual activity of His-tagged HIV-1 reverse transcriptase RNase H at 100 uM using 5'-GTTTTCTTTTCCCCCCTGAC-3'-Fluorescein-labeled RNA/5'-CAAAAGAAAAGGGGGGACUG-3'-Dabcyl-labeled DNA as susbtrate incubated for 1 hr by fluorescence based assay relative to control
[8] = molecular target: Human immunodeficiency virus type 1 integrase (Human immunodeficiency virus 1) (UniProt Q7ZJM1); assay: Inhibition of LEDGF/p75-dependent full length HIV-1 integrase expressed in Escherichia coli BL21(DE3) cells at 100 uM preincubated for 1 hr further incubated for 90 mins with biotin-labeled donor DNA and target DNA by HTRF assay relative to control
Summary of the method: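 Added 9 nM biotinylated donor DNA, 50 nM Cy5 acceptor DNA and 50 nM LEDGF/p75. Incubation 90 min at 37 °C, then 4 nM europium-streptavidin added. HTRF read (excitation 314 nm, emission 668/620 nm).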

Structure (SMILES) | IC50 [1] [µM] | IC50 [2] [µM] | IC50 [3] [µM] | IC50 [4] [µM] | inhibition [5] [%] | MI50 [6] [µM] | residual activity [7] [%] | inhibition [8] [%]
CC(=O)c1c(O)c2c(=O)oc3c(C)cccc3c2oc1=O | 25.5 | 18.5 |  |  |  |  |  | 
Cc1ccc2oc(=O)c3c(O)cc(=O)oc3c2c1 | 16.5 | 9.5 | 69 | > 100 | 55 | > 100 |  | 
CC(=O)CC(=O)c1c(O)c2c(=O)oc3ccccc3c2oc1=O | 85.8 | 42 |  |  |  |  |  | 
Cc1nnc(C(=O)NC(C)(C)c2nc(C(=O)NCc3ccc(F)cc3)c(O)c(=O)n2C)o1 |  |  |  | > 100 | 100 |  |  | 
O=c1cc(O)c2c(=O)oc3ccc4ccccc4c3c2o1 | 61.3 | 21.5 |  |  |  |  |  | 
Cc1ccc2c(c1)oc(=O)c1c(O)cc(=O)oc12 | > 100 | 41.5 |  |  |  |  | 89 | 
CCCC(C(=O)O)c1c(C)nc2ccc(Cl)cc2c1-c1ccccc1 (centres undefined) |  |  |  | 13 |  | 10 |  | 
CC(=O)CC(=O)c1c(O)c2c(=O)oc3c4ccccc4ccc3c2oc1=O | 51.2 | 11 | 85 | > 100 | 73 | > 100 |  | 
Cc1cc(-c2c(O)c3c(=O)oc4ccccc4c3oc2=O)nn1-c1ccccc1 | 51.8 | > 100 |  |  |  |  |  | 61
CC(=O)c1c(O)c2c(=O)oc3ccc(C)cc3c2oc1=O | 6.75 | 6.45 | 56.5 | > 100 | 52 | > 100 |  | 
CC(=O)c1c(O)c2c(=O)oc3cc(C)ccc3c2oc1=O | > 100 | 22.4 |  |  |  |  | 63 | 
CC(=O)c1c(O)c2c(=O)oc3ccccc3c2oc1=O | 26.3 | 8.5 |  |  |  |  |  | 
Cc1ccc2oc(=O)c3cc(C4=Nc5ccc(C(=O)c6ccccc6)cc5N=CC4)c(=O)oc3c2c1 | 42.9 | > 100 |  |  |  |  |  | 78
Cc1cc(=O)c2c(=O)oc3c4ccccc4oc(=O)c3c2o1 | 16.8 | 14 | > 100 | > 100 | 56 | > 100 |  | 
O=C(c1ccccc1)c1ccc2c(c1)N=CCC(c1c(O)c3c(=O)oc4ccccc4c3oc1=O)=N2 | 38.4 | 20 | > 100 | > 100 | 81 | > 100 |  | 
O=c1cc(O)c2c(=O)oc3c4ccccc4ccc3c2o1 | 24.7 | 7.5 | 57 | > 100 | 53 | > 100 |  | 
Cc1cccc2c1oc(=O)c1c(O)cc(=O)oc12 | 29.8 | 24 |  |  |  |  |  | 
CC(=O)CC(=O)c1c(O)c2c(=O)oc3ccc4ccccc4c3c2oc1=O | 13.8 | 47.5 |  |  |  |  |  | 

Source: ChEMBL document CHEMBL4359896, “Chromenone derivatives as a versatile scaffold with dual mode of inhibition of HIV-1 reverse transcriptase-associated Ribonuclease H function and integrase activity” (Eur J Med Chem, 2019)
